Bioassay records as filed in PubChem BioAssay.
The list is not random: actives were taken first. Their share in the collection is about 0.77%.
mIAP activ: mouse IAP activation; muIAP, CDP-Star luminescence, 30 min; active compounds read high; 1 = vehicle-only enzyme signal, 0 = enzyme-free wells; activation factor at 10 µM; hit rate 0.24% among 330,000; AID 2805;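 active = activation factor of at least 2 at 20 µM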
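Assay system: mouse IAP enzyme; reagent: chemiluminescent substrate CDP-Star; dosing: test compounds delivered from DMSO solution; schedule: 30 min at room temperature; measured by: luminescence from enzymatic CDP-Star hydrolysis; controls: DMSO-only wells and no-enzyme negative control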
mIAP inh: blocks mouse intestinal alkaline phosphatase; purified mouse IAP, CDP-Star luminescence, 30 min; inhibition, % at 10 µM; hit rate 0.2% among 330,000; AID 2806;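 active = inhibition of at least 40% at 10 µM in the primary screen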;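 note: plate controls were DMSO with enzyme for no effect and no enzyme wells for full effect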
hIAP activ: increases human intestinal alkaline phosphatase activity. activation factor at 10 µM. hit rate 0.16% among 330,000. P09923. purified human IAP, CDP-Star luminescence, 30 min; active compounds read high; 1 = vehicle-only enzyme, 0 = enzyme-free background;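 active = activation factor of the enzyme at least 2-fold when tested at 20 µM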
Target sequence (P09923 whole entry, looked up): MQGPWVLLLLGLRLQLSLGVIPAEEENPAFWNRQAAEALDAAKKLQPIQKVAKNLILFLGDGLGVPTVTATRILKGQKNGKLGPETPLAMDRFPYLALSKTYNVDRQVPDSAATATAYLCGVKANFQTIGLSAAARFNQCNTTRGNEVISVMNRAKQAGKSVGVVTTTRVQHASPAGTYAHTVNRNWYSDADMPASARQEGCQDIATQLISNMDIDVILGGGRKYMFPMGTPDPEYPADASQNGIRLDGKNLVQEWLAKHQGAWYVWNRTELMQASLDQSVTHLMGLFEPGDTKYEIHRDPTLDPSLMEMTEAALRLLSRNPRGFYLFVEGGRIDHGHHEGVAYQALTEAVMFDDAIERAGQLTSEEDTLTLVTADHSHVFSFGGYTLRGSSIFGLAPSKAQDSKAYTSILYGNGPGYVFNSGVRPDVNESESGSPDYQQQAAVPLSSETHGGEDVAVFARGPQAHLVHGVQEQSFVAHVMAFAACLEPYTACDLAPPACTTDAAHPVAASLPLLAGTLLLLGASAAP
bIAP act: intestinal alkaline phosphatase (bovine) activation; purified bovine IAP, CDP-star luminescence, 30 min; active compounds read high; fold of DMSO-control signal, blank-subtracted; hit rate 0.17% among 200,000; activation factor at 20 µM;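 active = activation factor of 2 or more at 20 µM, a signal rise over negative controls twice the positive control's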
bIAP inhibitor: intestinal alkaline phosphatase (bovine) inhibition; purified bovine IAP, CDP-star luminescence, 30 min; inhibition, % at 20 µM; 190,000 tested, under 10 active; AID 1019;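 active = over 50% inhibition of intestinal alkaline phosphatase at 20 µM in the single-dose screen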
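System: purified bovine intestinal alkaline phosphatase (IAP) enzyme; Input: IAP diluted 1/65,000,000 in the well; Measured by: CDP-star luminescence signal; Compound dosing: 20 µM single dose; Incubation: 30 min reaction at room temperature.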
hIAP block: human IAP inhibition. P09923. purified IAP, CDP-Star luminescence, 30 min. inhibition, % at 10 µM. hit rate 0.12% among 330,000. AID 2544;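 active = inhibition reaching a set limit with compound at 10 µM in the primary screen, cut at about 35% in these data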;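 note: plate controls were DMSO wells with enzyme for no effect and no-enzyme buffer wells for full effect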
* marks the source's active call; other numbers are inactive results.

`O=C1/C(=C\c2ccco2)SC(=S)N1Cc1ccccc1` gave mIAP activ 0.429, mIAP inh 57.1*, hIAP activ 1.07, bIAP act 0.9, bIAP inhibitor 10.2 and hIAP block -6.8.
O=[N+]([O-])c1ccc(Cl)c(S(=O)(=O)NCCc2ccccn2)c1 was read as mIAP activ 0.812, mIAP inh 18.8, hIAP activ 1.05 and hIAP block -5.4.
For O=C(NCc1cccnc1)c1ccccc1NS(=O)(=O)c1ccc(F)cc1F the results were mIAP activ 1.03, mIAP inh -2.8, hIAP activ 1 and hIAP block 0.0.
`CCOC(=O)c1cc(-c2ccccc2)n(CC(=O)Nc2cc(OC)cc(OC)c2)c1C` gave mIAP activ 2.16*, mIAP inh -116.1, hIAP activ 1.17, bIAP act 0.5 and hIAP block -16.9.
`Cc1ccc(C2(C)NC(=O)N(CC(=O)c3ccc(Cl)s3)C2=O)cc1` (centres undefined) gave mIAP activ 0.85, mIAP inh 15.0, hIAP activ 1.05, bIAP act 2*, bIAP inhibitor -97.2 and hIAP block -5.5.
For OCc1nc2ccccc2n1CCCOc1ccc(Br)cc1 the results were mIAP activ 0.962, mIAP inh 3.8, hIAP activ 1.32, bIAP act 2.9*, bIAP inhibitor -193.5 and hIAP block -32.4.
Cc1ccc(NC(=O)CCNS(=O)(=O)c2ccc3[nH]c(=O)oc3c2)c(C)c1 was read as mIAP activ 0.698, mIAP inh 30.2, hIAP activ 1.05 and hIAP block -5.1.
`COc1ccc(/C=C/C(=O)NCCSCc2ccco2)cc1OC` gave mIAP activ 1.02, mIAP inh -2.5, hIAP activ 1.04 and hIAP block -3.7.
`CCOc1ccccc1C(=O)NC(C(=O)Nc1cccnc1)C(C)C` (centres undefined) gave mIAP activ 0.954, mIAP inh 4.6, hIAP activ 0.956, bIAP act 1.1, bIAP inhibitor -10.8 and hIAP block 4.4.
For C=CCNC(=O)/C=C/c1c(F)cccc1Cl the results were mIAP activ 1.05, mIAP inh -5.3, hIAP activ 1.03, bIAP act 2.7*, bIAP inhibitor -168.6 and hIAP block -3.0.
Screening O=C(NCCCn1ccnc1)c1cn(-c2ccccc2)nc1-c1ccc(F)cc1 returned mIAP activ 1.28, mIAP inh -28.3, hIAP activ 1.21, bIAP act 2.2*, bIAP inhibitor -115.1 and hIAP block -20.8.
`O=C(Cc1cccc2ccccc12)N/N=C/c1ccc(F)cc1` gave mIAP activ 1.03, mIAP inh -2.7, hIAP activ 0.965, bIAP act 1, bIAP inhibitor 4.3 and hIAP block 3.5.
Screening CCOC(=O)c1sc(NC(=O)CSc2nc(C)cc(-c3ccccc3)n2)c(C#N)c1C returned mIAP activ 0.824, mIAP inh 17.6, hIAP activ 1, bIAP act 0.9, bIAP inhibitor 14.6 and hIAP block -0.2.
Cc1cccc(NC(=O)[C@H](Cc2ccccc2)NC(=O)OCc2ccccc2)c1 was read as mIAP activ 1.57, mIAP inh -57.0, hIAP activ 0.954, bIAP act 1, bIAP inhibitor -0.2 and hIAP block 4.6.
Cc1ccc(NC(=S)N2CCN(C(=O)C3CCCO3)CC2)cc1 (centres undefined) was read as mIAP activ 1.02, mIAP inh -2.0, hIAP activ 0.993, bIAP act 1, bIAP inhibitor 4.6 and hIAP block 0.7.
CCCCC(CC)CNC(=O)C(Cc1ccccc1)NS(=O)(=O)c1ccc2c(c1)CCC(=O)N2 (centres undefined) was read as mIAP activ 2.2*, mIAP inh -119.8, hIAP activ 1.15, bIAP act 0.8, bIAP inhibitor 16.5 and hIAP block -15.4.
CC(C)(CO)CNC(=O)c1ccc2nc(Cc3cccc(Cl)c3)oc2c1 was read as mIAP activ 1.04, mIAP inh -3.9, hIAP activ 1.06 and hIAP block -5.9.
CCn1c2ccccc2c2cc(NC(=O)C3CCN(S(=O)(=O)c4cccs4)CC3)ccc21 was read as mIAP activ 2.96*, mIAP inh -196.0, hIAP activ 1.14, bIAP act 1.3, bIAP inhibitor -33.2 and hIAP block -14.2.
